pIC50: −log10 of the molar value.
How the values were obtained:
[1] = target: T1, Cytochrome P450 11B2, mitochondrial (Homo sapiens, UniProt P19099); assay: Inhibition of human CYP11B2 expressed in V79 cells assessed as aldosterone level after 3 hrs by HTRF assay in presence of 125 nM 11-deoxycorticosterone; format: cell-based
T1 sequence (P19099 whole entry): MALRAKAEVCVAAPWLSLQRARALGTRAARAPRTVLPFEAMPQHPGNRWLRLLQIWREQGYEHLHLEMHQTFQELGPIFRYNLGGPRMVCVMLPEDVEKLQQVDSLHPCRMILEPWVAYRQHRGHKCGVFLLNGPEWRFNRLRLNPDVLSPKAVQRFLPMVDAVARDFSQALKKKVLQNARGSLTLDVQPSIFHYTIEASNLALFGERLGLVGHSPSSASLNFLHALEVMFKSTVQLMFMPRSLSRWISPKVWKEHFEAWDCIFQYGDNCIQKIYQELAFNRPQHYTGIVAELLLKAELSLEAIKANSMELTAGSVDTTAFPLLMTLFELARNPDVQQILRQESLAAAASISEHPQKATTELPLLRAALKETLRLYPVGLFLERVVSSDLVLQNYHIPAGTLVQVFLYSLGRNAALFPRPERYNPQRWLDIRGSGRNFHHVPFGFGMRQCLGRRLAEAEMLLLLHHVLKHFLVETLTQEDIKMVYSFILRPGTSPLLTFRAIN

[2] = target: T2, Cytochrome P450 11B1, mitochondrial (Homo sapiens, UniProt P15538); assay: (§1) Inhibition of human CYP11B1 expressed in V79 cells assessed as cortisol level after 3 hrs by HTRF assay in presence of 250 nM 11-deoxycortisol; format: cell-based
T2 sequence (P15538 whole entry): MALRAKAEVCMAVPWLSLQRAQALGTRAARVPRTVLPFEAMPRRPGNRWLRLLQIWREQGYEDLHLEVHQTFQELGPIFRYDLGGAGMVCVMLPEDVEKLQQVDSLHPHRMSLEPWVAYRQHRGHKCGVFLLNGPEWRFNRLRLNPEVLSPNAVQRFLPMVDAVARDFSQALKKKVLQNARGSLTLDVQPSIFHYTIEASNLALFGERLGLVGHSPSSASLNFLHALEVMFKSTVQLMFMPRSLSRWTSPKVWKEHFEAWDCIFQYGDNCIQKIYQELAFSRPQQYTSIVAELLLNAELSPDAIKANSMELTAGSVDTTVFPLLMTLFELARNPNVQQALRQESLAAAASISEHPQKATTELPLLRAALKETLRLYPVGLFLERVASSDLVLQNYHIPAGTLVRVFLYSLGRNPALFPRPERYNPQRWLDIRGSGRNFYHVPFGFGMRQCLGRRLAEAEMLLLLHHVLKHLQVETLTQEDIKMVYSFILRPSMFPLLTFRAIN

Homo sapiens = species on record: Homo sapiens; assay: Selectivity index, ratio IC50 for human CYP11B1 to IC50 for human CYP11B2
In short: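 Ratio of human CYP11B1 IC50 to human CYP11B2 IC50; each IC50 calculated from n ≥ 2 determinations.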

[3] = Lipophilicity, log D of the compound by HPLC; format: physicochemical
In short: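 Lipophilicity determined experimentally by HPLC.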

Cytochrome P450 3A4 = Cytochrome P450 3A4 (Homo sapiens, UniProt P08684); assay: Inhibition of human CYP3A4; format: ADME
Chain of Cytochrome P450 3A4 (P08684 whole entry): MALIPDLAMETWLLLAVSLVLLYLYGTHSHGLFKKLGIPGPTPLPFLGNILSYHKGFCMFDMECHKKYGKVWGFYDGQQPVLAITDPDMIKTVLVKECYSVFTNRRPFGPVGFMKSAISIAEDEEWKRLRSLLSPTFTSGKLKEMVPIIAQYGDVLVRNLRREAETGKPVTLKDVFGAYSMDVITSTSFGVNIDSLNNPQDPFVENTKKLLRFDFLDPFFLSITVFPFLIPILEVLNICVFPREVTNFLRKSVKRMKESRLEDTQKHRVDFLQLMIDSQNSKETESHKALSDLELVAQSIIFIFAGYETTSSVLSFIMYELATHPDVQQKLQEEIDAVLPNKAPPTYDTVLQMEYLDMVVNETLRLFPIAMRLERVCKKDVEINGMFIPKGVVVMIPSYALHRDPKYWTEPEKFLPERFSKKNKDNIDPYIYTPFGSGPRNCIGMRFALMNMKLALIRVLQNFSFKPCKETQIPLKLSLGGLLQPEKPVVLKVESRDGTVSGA

Aromatase = target: T3, Aromatase (Homo sapiens, UniProt P11511); assay: Inhibition of human CYP19
T3 sequence (P11511 whole entry): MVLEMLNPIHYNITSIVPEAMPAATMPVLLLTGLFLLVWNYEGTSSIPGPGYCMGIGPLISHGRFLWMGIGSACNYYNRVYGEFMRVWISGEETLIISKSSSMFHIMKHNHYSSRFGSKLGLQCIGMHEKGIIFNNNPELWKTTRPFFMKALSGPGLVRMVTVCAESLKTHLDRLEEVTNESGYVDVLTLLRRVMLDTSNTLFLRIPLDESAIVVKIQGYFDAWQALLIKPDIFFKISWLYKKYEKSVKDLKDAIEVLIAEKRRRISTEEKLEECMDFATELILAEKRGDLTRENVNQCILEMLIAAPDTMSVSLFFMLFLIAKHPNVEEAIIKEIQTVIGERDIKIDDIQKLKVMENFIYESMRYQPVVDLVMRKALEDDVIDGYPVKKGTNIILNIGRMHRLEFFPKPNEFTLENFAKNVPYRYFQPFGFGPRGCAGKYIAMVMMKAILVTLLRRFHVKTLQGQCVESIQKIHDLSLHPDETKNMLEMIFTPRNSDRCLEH

[4] = target: T4, Steroid 17-alpha-hydroxylase/17,20 lyase (Homo sapiens, UniProt P05093); assay: Inhibition of human CYP17 expressed in COS7 cells assessed as DHEA level after 3 hrs by EIA assay in presence of 360 nM 17-hydroxypregnenolone; format: cell-based, COS-7
T4 sequence (P05093 whole entry): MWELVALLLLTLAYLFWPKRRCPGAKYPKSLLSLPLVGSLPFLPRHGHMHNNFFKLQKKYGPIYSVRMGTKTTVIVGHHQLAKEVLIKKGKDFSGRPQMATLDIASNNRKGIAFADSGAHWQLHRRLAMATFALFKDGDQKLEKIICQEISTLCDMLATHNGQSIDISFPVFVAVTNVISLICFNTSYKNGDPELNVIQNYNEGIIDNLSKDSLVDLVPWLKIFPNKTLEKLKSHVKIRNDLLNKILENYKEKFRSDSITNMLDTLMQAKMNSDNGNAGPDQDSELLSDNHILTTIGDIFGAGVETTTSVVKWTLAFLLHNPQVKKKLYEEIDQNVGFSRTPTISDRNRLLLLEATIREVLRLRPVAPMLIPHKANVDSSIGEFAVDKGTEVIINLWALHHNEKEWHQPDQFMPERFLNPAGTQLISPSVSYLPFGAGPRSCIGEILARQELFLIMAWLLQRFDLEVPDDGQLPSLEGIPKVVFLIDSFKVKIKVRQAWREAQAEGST

[5] = Intrinsic clearance in Sprague-Dawley rat liver microsomes by LC/MS method; format: ADME; settings: read-out: CLH
[6] = Oral bioavailability in Sprague-Dawley rat at 2 mg/kg administered through gavage; format: ADME, organism-based; settings: in vivo
Rattus norvegicus = assay: Dose normalized AUC in Sprague-Dawley rat at 2 mg/kg, po administered through gavage; format: ADME, organism-based; settings: in vivo
[7] = Inhibition of rhesus monkey CYP11B2 expressed in V79 cells assessed as aldosterone level after 3 hrs by HTRF assay in presence of 125 nM 11-deoxycorticosterone; format: cell-based; settings: Macaca mulatta, V79, 3 h
[8] = Plasma clearance in Sprague-Dawley rat at 2 mg/kg, po administered through gavage by LC/MS/MS method; format: ADME, organism-based
[9] = Half life in Sprague-Dawley rat at 2 mg/kg, po administered through gavage by LC/MS/MS method; format: ADME, organism-based; settings: in vivo
[10] = target: T5, Cytochrome P450 11B2, mitochondrial (Rattus norvegicus, UniProt P30099); assay: Inhibition of rat CYP11B2 expressed in V79 cells assessed as aldosterone level after 3 hrs by HTRF assay in presence of 500 nM 11-deoxycorticosterone; format: cell-based; settings: v79, 3 h
T5 sequence (P30099 whole entry): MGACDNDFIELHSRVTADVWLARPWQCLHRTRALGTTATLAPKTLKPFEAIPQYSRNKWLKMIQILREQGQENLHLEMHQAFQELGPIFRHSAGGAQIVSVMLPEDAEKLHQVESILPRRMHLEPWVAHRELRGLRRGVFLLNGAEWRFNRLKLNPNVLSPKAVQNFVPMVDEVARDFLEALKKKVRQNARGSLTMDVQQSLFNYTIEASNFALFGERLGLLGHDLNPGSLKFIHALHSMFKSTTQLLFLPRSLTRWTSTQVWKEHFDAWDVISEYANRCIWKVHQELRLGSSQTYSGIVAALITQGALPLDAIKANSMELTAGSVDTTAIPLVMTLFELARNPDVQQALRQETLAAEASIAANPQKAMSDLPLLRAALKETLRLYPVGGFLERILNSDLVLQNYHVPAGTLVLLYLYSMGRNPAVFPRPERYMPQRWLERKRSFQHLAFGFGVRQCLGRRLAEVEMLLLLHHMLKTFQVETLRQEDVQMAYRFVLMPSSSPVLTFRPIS

CYP11B1 = target: T6, CYP11B1 (Homo sapiens, UniProt P15538); assay: as §1; format: cell-based; settings: human, V79 cells expressing human CYP11B1, probe 11-deoxycortisol (250 nM)
T6 sequence (P15538 whole entry): T2 sequence (P15538 whole entry)

Row | Structure (SMILES) | pIC50 [1] | pIC50 [2] | Ratio IC50 (Homo sapiens) | further results
1 | Cc1nnc2n1-c1ccc(-c3cncc(C(=O)N(C)C)c3)cc1CC2 | < 5.08 | < 5.08 | – | –
2 | C[C@@](O)(c1cncc(-c2ccc3c(c2)CCc2nnc(C(F)(F)F)n2-3)c1)C(F)(F)F | 6.32 | < 5.08 | > 18 | logD [3]: 2.2
3 | c1ccc(-c2nnc3n2-c2ccc(-c4cccnc4)cc2CC3)cc1 | 6.99 | 5.87 | 13 | pIC50 (Cytochrome P450 3A4): 4.44; pIC50 (Aromatase): 7.68; pIC50 [4]: 7.08
4 | COC(C)(C)c1cncc(-c2ccc3c(c2)CCc2nnc(C)n2-3)c1 | 7.72 | 6.66 | – | pIC50 (Cytochrome P450 3A4): < 4.30; CLint scaled [5]: 107 mL/min/kg; bioavailability [6]: 10%; AUC/dose (Rattus norvegicus): 0.03 µM·kg·h/mg; pIC50 [7]: 8.52; pIC50 (Aromatase): 4.95; CL/F [8]: 177 mL/min/kg; half-life [9]: 18 min; pIC50 [4]: < 5.00; inhibition (INH) [10]: Active
5 | Cc1nnc2n1-c1ccc(-c3cncc(S(C)(=O)=O)c3)cc1CC2 | < 5.08 | < 5.08 | – | –
6 | Cc1nnc2n1-c1ccc(-c3cncc([C@@](C)(O)C(F)(F)F)c3)cc1CC2 | 6.96 | < 5.08 | – | logD [3]: 1.2
7 | Cc1nnc2n1-c1ccc(-c3cncc(C(F)(F)F)c3)cc1CC2 | 6.31 | < 5.00 | – | –
8 | Cc1nnc2n1-c1ccc(-c3cccnc3)cc1CC2 | 6.37 | < 5.00 | > 24 | CLint scaled [5]: 55 mL/min/kg; bioavailability [6]: 6%; AUC/dose (Rattus norvegicus): 0.1 µM·kg·h/mg; CL/F [8]: 38 mL/min/kg; half-life [9]: 12 min
9 | CNC(=O)c1cncc(-c2ccc3c(c2)CCc2nnc(C)n2-3)c1 | < 5.08 | < 5.08 | – | –
10 | Cc1nnc2n1-c1ccc(-c3cncc(C(C)(C)O)c3)cc1CC2 | 6.55 | < 5.08 | > 29 | CLint scaled [5]: < 20 mL/min/kg; bioavailability [6]: 19%; AUC/dose (Rattus norvegicus): 0.19 µM·kg·h/mg; pIC50 [7]: 7.47; logD [3]: 0.6; CL/F [8]: 50 mL/min/kg; half-life [9]: 90 min; inhibition (INH) [10]: Active
11 | FC(F)(F)c1nnc2n1-c1ccc(-c3cccnc3)cc1CC2 | 6.30 | < 5.08 | > 16 | –
12 | c1cncc(-c2ccc3c(c2)CCc2nnc(C4CCCCC4)n2-3)c1 | 5.62 | < 5.08 | > 3 | –
13 | c1cncc(-c2ccc3c(c2)CCc2nnc(C4CC4)n2-3)c1 | 6.31 | < 5.00 | > 21 | –
14 | Cc1nnc2n1-c1ccc(-c3cncc4ccccc34)cc1CC2 | 8.30 | – | – | CLint scaled [5]: 33 mL/min/kg; bioavailability [6]: 75%; AUC/dose (Rattus norvegicus): 0.27 µM·kg·h/mg; IC50 at 3 h (CYP11B1): 407 nM; CL/F [8]: 150 mL/min/kg; half-life [9]: 24 min
15 | C[C@](O)(c1cncc(-c2ccc3c(c2)CCc2nnc(C(F)(F)F)n2-3)c1)C(F)(F)F | 6.34 | 6.05 | 2 | logD [3]: 2.2
16 | COC(=O)c1cncc(-c2ccc3c(c2)CCc2nnc(C)n2-3)c1 | 7.24 | 5.66 | – | pIC50 (Cytochrome P450 3A4): < 4.30; pIC50 (Aromatase): < 5.00; pIC50 [4]: < 5.00
17 | Cc1nnc2n1-c1ccc(-c3cncc(S(=O)(=O)c4ccccc4)c3)cc1CC2 | 7.40 | 5.82 | – | –
18 | Cc1nnc2n1-c1ccc(-c3cncc(F)c3)cc1CC2 | 6.25 | < 5.00 | – | –
19 | c1cncc(-c2ccc3c(c2)CCc2nncn2-3)c1 | 6.52 | < 5.00 | > 33 | –
20 | COC(=O)C(C)(C)c1cncc(-c2ccc3c(c2)CCc2nnc(C)n2-3)c1 | 7.72 | 6.50 | – | –

— ChEMBL document CHEMBL3621164, “Discovery of Triazole CYP11B2 Inhibitors with in Vivo Activity in Rhesus Monkeys” (ACS Med Chem Lett, 2015)
